Measurements as given in ChEMBL document CHEMBL2417547 (J Med Chem, 2013).

What was measured:
CYP19 (aromatase) = molecular target: T1, CYP19 (aromatase) (Homo sapiens, UniProt P11511); test: Inhibition of microsomal CYP19 in human placenta using [1beta-3H]-androstenedione as substrate at 2 uM by 3H2O method relative to control; conditions: placental microsomes, probe [1beta-3H]-androstenedione
T1 sequence (P11511 whole entry): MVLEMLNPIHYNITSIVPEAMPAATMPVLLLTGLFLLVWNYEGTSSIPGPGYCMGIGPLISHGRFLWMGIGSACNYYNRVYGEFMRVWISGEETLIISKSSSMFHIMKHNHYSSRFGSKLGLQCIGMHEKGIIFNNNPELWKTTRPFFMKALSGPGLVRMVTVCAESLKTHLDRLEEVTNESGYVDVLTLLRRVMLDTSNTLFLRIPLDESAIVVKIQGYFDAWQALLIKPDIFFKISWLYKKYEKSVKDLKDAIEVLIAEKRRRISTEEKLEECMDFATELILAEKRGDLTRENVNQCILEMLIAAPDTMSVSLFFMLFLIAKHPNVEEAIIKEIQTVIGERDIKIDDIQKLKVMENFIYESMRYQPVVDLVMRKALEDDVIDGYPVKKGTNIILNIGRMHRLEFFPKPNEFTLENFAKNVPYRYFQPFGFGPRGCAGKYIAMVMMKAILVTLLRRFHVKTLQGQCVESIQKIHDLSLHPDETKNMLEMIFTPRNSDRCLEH
Outline: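 Human placental microsomes as the CYP19 source, with [1β-3H]androstenedione at 500 nM. Activity read by 3H2O release. Compound at 2 μM. Percent inhibition is the mean of at least three experiments (deviations <25%); values ≤5% are not significant.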

[1] = Half life in human plasma at 1 uM by LC-MS/MS analysis; type: ADME, cell-free
Outline: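 Compound at 1 μM in pooled heparinized plasma of the stated species, 37 °C, sampled at 0, 10, 30, 60 and 150 min. Proteins precipitated with 5 volumes of cold acetonitrile containing internal standard. Remaining compound quantified by LC-MS/MS to give half-life.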

[2] = molecular target: T2, Cytochrome P450 11B1, mitochondrial (Homo sapiens, UniProt P15538); test: Inhibition of human CYP11B1 expressed in hamster V79MZh cells using [1,2-3H]-11-deoxycorticosterone as substrate; type: cell-based
T2 sequence (P15538 whole entry): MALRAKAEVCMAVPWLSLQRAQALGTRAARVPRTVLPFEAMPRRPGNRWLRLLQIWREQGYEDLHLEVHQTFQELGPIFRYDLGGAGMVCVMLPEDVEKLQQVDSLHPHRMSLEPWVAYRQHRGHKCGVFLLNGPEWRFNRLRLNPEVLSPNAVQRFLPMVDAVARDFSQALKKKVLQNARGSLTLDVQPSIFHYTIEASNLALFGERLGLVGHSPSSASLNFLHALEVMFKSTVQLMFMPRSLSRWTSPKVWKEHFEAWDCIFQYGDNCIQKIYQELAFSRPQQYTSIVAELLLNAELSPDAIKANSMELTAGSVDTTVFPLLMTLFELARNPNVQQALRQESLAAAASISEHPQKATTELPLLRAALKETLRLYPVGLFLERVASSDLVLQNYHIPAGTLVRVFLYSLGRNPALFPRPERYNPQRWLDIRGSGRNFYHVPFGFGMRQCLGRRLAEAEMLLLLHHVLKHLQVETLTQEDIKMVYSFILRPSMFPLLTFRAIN
Outline: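 V79MZh hamster fibroblasts expressing human CYP11B1 or CYP11B2 were incubated with [1,2-3H]-11-deoxycorticosterone (100 nM) plus inhibitor at a range of concentrations. The selectivity factor is IC50(CYP11B2)/IC50(CYP11B1).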

[3] = molecular target: T3, Cytochrome P450 11B1, mitochondrial (Rattus norvegicus, UniProt P15393); test: Inhibition of rat CYP11B1 expressed in hamster V79MZh cells using [1,2-3H]-11-deoxycorticosterone as substrate; type: cell-based
T3 sequence (P15393 whole entry): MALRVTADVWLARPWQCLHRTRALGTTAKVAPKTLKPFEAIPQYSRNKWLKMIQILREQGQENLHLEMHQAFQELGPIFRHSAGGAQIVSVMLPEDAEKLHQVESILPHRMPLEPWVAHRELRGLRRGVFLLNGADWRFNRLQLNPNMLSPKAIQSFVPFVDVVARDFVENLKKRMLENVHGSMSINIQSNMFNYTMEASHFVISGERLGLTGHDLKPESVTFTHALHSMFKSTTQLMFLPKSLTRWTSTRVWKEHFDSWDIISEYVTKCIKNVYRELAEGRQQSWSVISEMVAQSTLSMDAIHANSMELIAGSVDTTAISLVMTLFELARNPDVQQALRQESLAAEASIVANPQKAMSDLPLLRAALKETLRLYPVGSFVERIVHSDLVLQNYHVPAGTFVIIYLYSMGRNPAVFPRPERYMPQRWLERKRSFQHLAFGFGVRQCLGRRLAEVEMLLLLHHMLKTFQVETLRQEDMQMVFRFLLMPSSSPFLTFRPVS
Outline: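 V79MZh cells expressing rat CYP11B1 were incubated with [1,2-3H]-11-deoxycorticosterone (100 nM) and inhibitor at varying concentrations. IC50 is the mean of more than three repeats.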

Cc1cncc(Cc2ccc(-c3ccccc3)nc2)c1
inhibition at 2 µM (CYP19 (aromatase)): 1% | half-life at 1 µM [1]: > 2.5 h | IC50 [2]: 0.002 µM | IC50 [3]: 2.44 µM
